Assay outcomes (PubChem)
This is a sample that favours compounds with a hit; in the whole collection about 1.7% have one here.
Dynein transport: blocks dynein driven cargo transport along microtubules | 3617.4 mouse cells, GR-EGFP nuclear translocation imaging; test concentration mostly 20 µM; stimulated with dexamethasone, 1 µM; active compounds read low | z-score, hits read low | 220,000 tested, 0.47% active;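 active = plate z-score of nuclear minus cytoplasmic receptor signal below a set negative limit, without overly bright fluorescence or cell loss, cut at about -3.5 in these data, passing the limit was not always enough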;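 note: z-score of nuclear minus cytoplasmic ring GR-EGFP intensity difference per well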
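medium = tetracycline-free induction medium containing charcoal-stripped FBS | also added = 1.0 µM final dexamethasone stimulus | schedule = 48 h induction, 1 h compound, 30 min dex at 37 °C | technique = fixed, Hoechst-stained cells imaged at 10x for EGFP | measure = GR-EGFP nuclear translocation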
EP2 mod: modulators of human EP2 prostaglandin E2 receptor. P43116. EP2-expressing cells, cAMP HTRF FRET, PGE2 co-stimulation. induction, % at 25 µM. 260,000 tested, 0.83% active;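 active = compounds whose cAMP rise, as percent of the full-agonist control response, exceeds 60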;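 note: rat C6 glioma line stably carrying human EP2 under a CMV promoter; the protocol text gives 20 µM as final concentration; 100% = response of wells given 1 µM PGE2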
Target sequence (P43116 whole entry, looked up): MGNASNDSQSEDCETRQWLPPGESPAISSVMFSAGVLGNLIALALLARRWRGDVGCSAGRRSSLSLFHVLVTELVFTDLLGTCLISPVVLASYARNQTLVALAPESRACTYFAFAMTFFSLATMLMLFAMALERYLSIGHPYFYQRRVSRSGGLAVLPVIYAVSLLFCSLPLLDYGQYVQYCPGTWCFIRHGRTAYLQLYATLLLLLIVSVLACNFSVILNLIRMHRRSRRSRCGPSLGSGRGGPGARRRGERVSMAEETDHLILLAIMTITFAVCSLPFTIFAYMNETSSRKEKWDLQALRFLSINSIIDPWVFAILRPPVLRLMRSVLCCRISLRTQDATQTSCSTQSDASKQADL
EP2 antag: EP2 receptor (human) inhibition. C6 glioma cells expressing human EP2, cAMP TR-FRET; cells stimulated with saturating PGE2. 260,000 tested, 0.52% active. inhibition, % at 25 µM. P43116;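 active = percent inhibition above 40 after rounding to a whole number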;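 note: rat C6 glioma host cells with rolipram phosphodiesterase inhibitor present; the protocol text gives 20 µM as final concentration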
Hsp70 activator: switches on Hsp70 transcription; HeLa Hsp70 promoter luciferase reporter, luminescence; scaled: vehicle 0, proteasome-inhibitor control 100%; activation, % at 10 µM; 200,000 tested, 0.04% active;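 active = activation above the mean across all tested compounds plus 3 SD, cutoff set per campaign, cut at about 5.5% in these data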;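 note: 100% = MG132 at 30 µM as the positive control and 0% = DMSO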
An asterisk follows results filed as active; ! = a repeat was not active.

For NS(=O)(=O)c1ccc(CC(=O)N2CCCCC2CN2CCCCC2)cc1 (centres undefined) the results were EP2 mod 6 and EP2 antag 0.
Screening Cc1oc2c(c1CC(=O)N(CCN(C)C)Cc1ccc(F)cc1)C(=O)CC(C)(C)C2 returned EP2 mod -60 and EP2 antag 11.
Screening Cc1c([C@@H](C)[C@H]2NC[C@H](C)C[C@@H]2O)ccc2c1C[C@@H]1[C@@H]2CC=C2C[C@@H](O)CC[C@@]21C returned EP2 mod 8 and EP2 antag 43*.
CC(C)(C)n1nnnc1CN1C2CCC1CC(O)(c1ccc(F)cc1)C2 (centres undefined) was read as EP2 mod -2 and EP2 antag 9.
c1ccc2c([C@@H]3CCN(CCN4CCOCC4)C3)c[nH]c2c1 was read as EP2 mod 13 and EP2 antag 53*.
Screening CC1=NN(c2ccccc2)C(=O)[C@H]1N=Nc1ccc([As](=O)(O)O)c(O)c1 returned EP2 mod 46 and EP2 antag 43*.
For O[C@H](CN1CC1)[C@@H](O)CN1CC1 the results were EP2 mod 22 and EP2 antag 42*.
`CC[C@]12C=CCN3CC[C@@]4(c5ccc(OC)cc5N(C)C4[C@@](O)(C(=O)OC)[C@@H]1OC(C)=O)[C@@H]32` (some centres undefined) gave EP2 mod 17 and EP2 antag 14.
O=C(Nc1ccccc1)c1c(O)c2c(n(Cc3ccco3)c1=O)CCCC2 was read as Dynein transport 1.1, EP2 mod 65* and EP2 antag 4.
For C[C@]12CC[C@H](O)CC1=CC[C@@H]1[C@@H]2CC[C@@]2(C)[C@H]1CC[C@]2(C)O the results were EP2 antag 15.
Cc1cc(NC(=O)CN2C3CCC2CC(O)(c2nccn2C)C3)no1 (centres undefined) was read as EP2 mod -12.
Screening Cc1ccc(C=C2C(=O)NC(=S)NC2=O)o1 returned EP2 mod -106 and EP2 antag 114*.
Screening C[C@H](Br)CN(C[C@H](C)Br)c1ccc2c(c1)Cc1ccccc1-2 returned EP2 mod -27 and EP2 antag 57*.
Screening O=C(C1CC1)N1CCCc2cc(C(O)CN3CC=C(c4ccc(F)cc4)CC3)ccc21 (centres undefined) returned EP2 mod -88 and EP2 antag 5.
O=C(Nc1cccc(Cl)c1)c1c(O)c2c(n(Cc3ccco3)c1=O)CCCC2 was read as EP2 antag 6.
Cc1cc[c]([Sb]2[O][C@H]([C@H](O)[C@H](O)C(=O)O)[C@@H](CO)[O]2)cc1 was read as EP2 mod 19 and EP2 antag 49*.
Screening OCCOc1ccc(CN2C3CCC2CC(O)(c2ccccc2F)C3)cc1 (centres undefined) returned EP2 mod 3 and EP2 antag 10.
Cc1ccc(S(=O)ON2CCC(C(=O)O)(c3ccccc3)CC2)cc1 (centres undefined) was read as EP2 mod 20 and EP2 antag 45*.
For CC1=NN(c2ccccc2)C(=O)C1/C=C1\C(=O)NC(=O)N(c2cc(C)cc(C)c2)C1=O (centres undefined) the results were Dynein transport -0.94, EP2 mod 30, EP2 antag 8 and Hsp70 activator 0.
CC[C@H]1CN2CCc3cc(OC)c(OC)cc3[C@@H]2C[C@@H]1C[C@H]1NCCc2c1[nH]c1ccc(O)cc21 was read as EP2 mod -25 and EP2 antag 61*.
Screening Nc1nonc1-c1cnon1 returned EP2 mod -22 and EP2 antag 9.
C[C@@H]1[C@H]2C=C[C@@H]1[C@H](c1c3ccc(=O)c(O)c-3oc3c(O)c(O)ccc13)[C@@H]2C(=O)O was read as EP2 mod -10 and EP2 antag 45*.
Screening O=C(O)c1cc(N=Nc2ccc([As](=O)(O)O)cc2)ccc1O returned EP2 mod 33 and EP2 antag 43*.
Screening O=[N+]([O-])c1cc(-c2ccc([As](=O)(O)O)cc2)ccc1[As](=O)(O)O returned Dynein transport 0.63, EP2 mod -3 and EP2 antag 47*!.
For Cc1[nH]c2ccc(F)cc2c1CC(=O)N(CCN(C)C)Cc1cccnc1 the results were EP2 mod -1 and EP2 antag 2.
For COC(=O)[C@@H]1C(=O)[C@H](C(=O)OC)[C@@H]2CC[C@H]1N2C the results were EP2 mod 45 and EP2 antag 43*.
`COc1cc2c3c(c1OC)-c1cc(O)ccc1CC3NCC2` (centres undefined) gave Dynein transport -0.53, EP2 mod 16, EP2 antag 10 and Hsp70 activator 0.
For O=C1NC(=O)C(=Cc2ccc(-c3cc(Cl)ccc3[N+](=O)[O-])o2)C(=O)N1 the results were Dynein transport -0.92, EP2 mod -59, EP2 antag 42* and Hsp70 activator 0.
Cn1c(=O)c2[nH]cnc2n(C)c1=O.[CH2-][C@H](Cc1cccc2cc(C(=O)O)c(=O)oc12)OC.[Hg].[OH-] was read as EP2 mod 29 and EP2 antag 59*.
For O=C(O)C(O)(c1ccc(-c2ccccc2)cc1)c1ccc(-c2ccccc2)cc1 the results were EP2 mod 12 and EP2 antag 41*.
CN1C2CC3C[C@H]1C(O3)C2O (some centres undefined) was read as EP2 mod -5 and EP2 antag 14.
CC(C)c1ncc(CN2C3CCC2CC(O)(c2ccc(F)cc2)C3)cn1 (centres undefined) was read as EP2 mod -30 and EP2 antag 8.
Screening Nc1ccccc1O.O.O=C(O)[C@H]1[O][Sb][O][C@H]1C(=O)O returned EP2 mod -4 and EP2 antag 54*.
CCC(C)N1CCN(Cc2ccc(C)cc2)CC1 (centres undefined) was read as EP2 mod 0 and EP2 antag 14.
c1ccc(-c2cc(-c3ccccc3)[n+](-c3ccccc3)c(-c3ccccc3)c2)cc1 was read as Dynein transport -0.65, EP2 mod -78 and EP2 antag 64*.
For COC(=O)C1C(OC(=O)c2ccccc2)CC2CCC1N2C (centres undefined) the results were Dynein transport -0.6, EP2 mod -15, EP2 antag 15 and Hsp70 activator 0.
CN(C)CCN(Cc1ccccc1F)C(=O)Cc1nn(C)c(=O)c2ccccc12 was read as EP2 mod -5 and EP2 antag 7.
Screening O=C1NC(=O)C(=Cc2ccc(-c3ccccc3[N+](=O)[O-])o2)C(=O)N1 returned Dynein transport 0.4, EP2 mod -38 and EP2 antag 16.
NS(=O)(=O)c1ccc(-c2ccc([As](=O)(O)O)cc2)cc1 was read as EP2 mod 19 and EP2 antag 45*.
Screening O=[N+]([O-])c1cc([As](=O)(O)c2ccc(O)c([N+](=O)[O-])c2)ccc1O returned Dynein transport 0.51, EP2 mod -19 and EP2 antag 12.
